This note sets out measurements from ChEMBL document CHEMBL3098129, “Preparation and evaluation of deconstruction analogues of 7-deoxykalafungin as AKT kinase inhibitors” (Bioorg Med Chem Lett, 2014).

pIC50: −log10 of the molar value.

Assay [1] addresses cAMP-dependent protein kinase catalytic subunit alpha (Homo sapiens, UniProt P17612). The experiment in a line: Inhibition of PKAalpha (unknown origin) using serine/threonine 01 peptide as substrate after 1 hr by FRET based Z'-LYTE assay. The gist of the method: (§1)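 Run with a commercial Z'-LYTE kit, a FRET read-out of the kinase phosphorylating a peptide substrate. It detects functional inhibition of kinase activity regardless of mechanism.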

Assay [2] has as its target RAC-alpha serine/threonine-protein kinase (Homo sapiens, UniProt P31749). The assay is described as follows: Inhibition of recombinant AKT1 (unknown origin) using serine/threonine 06 peptide as substrate after 1 hr by FRET based Z'-LYTE assay. The gist of the method: as §1

Chain of RAC-alpha serine/threonine-protein kinase (P31749 whole entry): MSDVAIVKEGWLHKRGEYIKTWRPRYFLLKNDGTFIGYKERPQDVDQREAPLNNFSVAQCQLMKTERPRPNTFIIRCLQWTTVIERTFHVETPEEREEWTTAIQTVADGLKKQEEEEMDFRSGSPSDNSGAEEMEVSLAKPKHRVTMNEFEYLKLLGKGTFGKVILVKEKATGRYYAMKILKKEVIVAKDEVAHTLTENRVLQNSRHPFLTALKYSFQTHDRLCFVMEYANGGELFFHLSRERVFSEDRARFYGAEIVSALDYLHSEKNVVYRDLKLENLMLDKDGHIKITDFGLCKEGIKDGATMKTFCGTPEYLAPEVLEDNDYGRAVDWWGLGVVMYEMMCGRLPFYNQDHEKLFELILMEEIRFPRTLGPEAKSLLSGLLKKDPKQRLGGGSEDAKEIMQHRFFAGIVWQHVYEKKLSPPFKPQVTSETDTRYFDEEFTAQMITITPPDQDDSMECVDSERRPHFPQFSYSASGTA

On to `O=C1C[C@@H](O)[C@@H](C2=CC(=O)c3ccccc3C2=O)O1`, for which the negative logarithm of the IC50 (pIC50) (as a rule, −log10 of the IC50, conventionally taken in molar units) in assay [1] was 6.37; in assay [2] it was 5.53.

Turning to `COC/C=C/C(=O)c1ccccc1`, the negative-log IC50 (pIC50) is below 4.00 in assay [1] and 4.30 in assay [2].

On to `COC(=O)CC/C=C/C(=O)c1ccccc1`, for which the pIC50 in assay [1] was below 4.00; in assay [2], 4.86.

`C=CC(=O)c1ccccc1`: the pIC50 was below 4.00 in assay [1] and 4.91 in assay [2].

Regarding `C[C@H]1O[C@@H]2CC(=O)O[C@@H]2C2=C1C(=O)c1ccccc1C2=O`, the pIC50 in assay [1] is below 4.00; in assay [2] it was 6.55.
